# TCR CD3 inh: inhibitors of human TCR-CD3 interaction, primary screen, biochemical, fluorescence, TAMRA-labeled TCR probe | T-cell receptor (TCR) | AID 651800, 2012 | hit rate 0.37% among 360,000 | inhibition, % at 9.4 µM; in the data active = inhibition above about 19%;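 note: recombinant mutant TCR 2C K166C tagged with TAMRA read by polarization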
# HTRA1 inhibitor: HTRA1 serine protease inhibitors, primary screen, biochemical, fluorescence polarization, HTS; Q92743; recombinant HTRA1, FP-rhodamine activity-based probe; inhibition, % at 5.96 µM; hit rate 0.5% among 340,000; AID 504803, 2011; in the data active = inhibition above about 36%
# Target sequence (Q92743 whole entry, looked up): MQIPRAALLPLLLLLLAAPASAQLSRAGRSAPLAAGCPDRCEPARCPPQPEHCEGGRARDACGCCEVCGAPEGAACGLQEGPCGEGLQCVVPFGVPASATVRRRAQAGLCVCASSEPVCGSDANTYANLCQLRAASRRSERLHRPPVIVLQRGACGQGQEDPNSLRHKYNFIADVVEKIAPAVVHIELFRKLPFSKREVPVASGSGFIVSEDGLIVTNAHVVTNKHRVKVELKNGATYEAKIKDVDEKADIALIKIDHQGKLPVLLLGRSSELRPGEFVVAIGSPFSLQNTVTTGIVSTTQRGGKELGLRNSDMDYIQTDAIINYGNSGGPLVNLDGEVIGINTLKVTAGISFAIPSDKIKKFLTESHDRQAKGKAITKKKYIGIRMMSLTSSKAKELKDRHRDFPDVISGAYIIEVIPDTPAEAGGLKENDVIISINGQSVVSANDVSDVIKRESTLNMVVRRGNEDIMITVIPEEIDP
# ARNT TACC3 PPI: disruptors of ARNT/TACC3 protein interaction, primary screen, biochemical, AlphaScreen, single concentration; Transforming acidic coiled-coil-containing protein 3 (Homo sapiens), Q9Y6A5; AlphaScreen His-ARNT PAS-B/GST-TACC3 binding, luminescence; TACC3 fragment carries E629A point mutation; inhibition, % at 9.99 µM; hit rate 0.66% among 390,000;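 active = mean inhibition of replicates at least 50% and at least half of replicates each reaching 50%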
# SIAE inh: human SIAE inhibitors, primary screen, biochemical, fluorescence polarization, FP-Rh probe, 1536-well HTS; Sialate O-acetylesterase (Homo sapiens), Q9HAT2; SIAE FP-Rh probe binding; inhibition, % at 9.66 µM; hit rate 0.69% among 370,000;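 active = inhibition above a cutoff: mean of compounds within the control limits plus 3 SD of those, cut at about 17% in these data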
# mABHD4 FP: ABHD4 inhibitors, primary screen, biochemical, fluorescence polarization, mouse; (Lyso)-N-acylphosphatidylethanolamine lipase (Mus musculus), Q8VD66; purified mABHD4, FP-Rh probe fluorescence polarization; inhibition, % at 8.92 µM; hit rate 0.54% among 370,000; AID 720543, 2013;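 active = inhibition exceeding the mean over every tested compound plus 3 SD, cut at about 30% in these data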
#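 assay system = mABHD4 protein | compound dosing = single nominal dose of 8.92 µM, 0.89% DMSO final | read-out basis = percent inhibition of probe binding, normalized to plate controls | schedule = Enzyme–compound pre-incubation 45 min, then probe 60 min, both 25 °C | detection = fluorescence polarization, excitation 525 nm, emission 598 nm, BODIPY TMR filters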
# A number is an active result; 0 = inactive; - = not tested or not shown; + = active, no number; ! = not active in a repeat. The list is not random: actives were taken first. Their share in the collection is about 1.8%.
SMILES,TCR CD3 inh,HTRA1 inhibitor,ARNT TACC3 PPI,SIAE inh,mABHD4 FP
Cc1[nH]n(-c2ccccc2)c(=O)c1/C=N/NC(=O)c1ccc(O)cc1O,-,0,71.4,-,-
COc1ccccc1NC(=O)CSc1sc2c(O)cc(=O)[nH]c2c1C#N,0,0,0,0,0
c1ccc(-c2nc3c(ccc4ccccc43)[nH]2)nc1,0,0,57,29,0
CCOc1cc(/C=C(/C#N)c2nc3ccccc3[nH]2)ccc1OCc1ccc(C(=O)O)o1,0,0,59,0,0
O=C(Nc1nnc2n1CCS2)c1ccco1,0,0,45,0,0
NC(=S)N/N=C/c1c(O)ccc2ccccc12,0,0,0,0,0
COc1ccc(S(=O)(=O)N2CCOCC2)cc1NC(=O)COC(=O)c1ccc([N+](=O)[O-])s1,-,0,30,-,-
Oc1cccc(C=NNc2ccccn2)c1,0,0,0,0,0
C[C@H](CO)N1C[C@H](C)[C@H](CN(C)C(=O)NC2CCCC2)Oc2cc(-c3cccnc3)ccc2S1(=O)=O,-,-,0,-,-
COC(=O)c1ccc(C2/C(=C(\O)c3cccc(OC)c3)C(=O)C(=O)N2CCCN2CCOCC2)cc1 (stereo unspecified),0,0,0,0,0
CC1CCc2c(C(=O)NCC3CCCO3)csc2C1 (stereo unspecified),0,0,0,0,0
Cc1ccc(NC(=O)C2CC2c2ccccc2)c([N+](=O)[O-])c1 (stereo unspecified),0,0,46,0,0
C[C@@H]1CN([C@H](C)CO)C(=O)Cc2cc(NC(=O)Cn3cnnn3)ccc2O[C@@H]1CN(C)C,-,-,0,-,-
S=C1Cc2ccccc2N1,0,0,0,0,34
C=CCn1c(CNc2ccccc2)nnc1SCC(=O)N/N=C/c1ccccc1O,0,0,+,0,0
O=C(NCCCN1CCOCC1)c1ccc(CS(=O)(=O)Cc2ccccc2Cl)o1,0,0,+,0,0
Cc1ccc(/C=N/NC(=O)c2c(-c3ccccc3)noc2C)c(O)c1,0,0,47,0,0
Cc1ccc(NCC(=O)c2ccccc2)cc1Cl,0,0,0,0,0
CC(C)NC(=O)Nc1cccc2c1O[C@H](CN(C)Cc1ccc(Oc3ccccc3)cc1)[C@H](C)CN([C@@H](C)CO)C2=O,-,-,0,-,-
O=C(NCCN1CCN(c2ccccc2F)CC1)c1ccc2nc3ccccc3c(=O)n2c1,0,0,48,0,0
COc1ccccc1CNC(=O)C[C@H]1CC[C@H]2[C@@H](COC[C@H](O)CN2C(=O)Nc2ccc(F)cc2)O1,-,-,0,-,-
COc1ccc(NC(=S)NCCCn2ccnc2)cc1,0,0,+,0,0
COc1cccc2c1C(=O)c1c(O)c3c(c(O)c1C2=O)C[C@@](O)(C(=O)CO)C[C@@H]3O[C@H]1C[C@H](N)[C@@H](O)[C@H](C)O1,-,69,0,-,-
Oc1ccccc1/C=N/Nc1nccnc1Cl,0,0,67.0,0,0
Cc1nnc2sc(SCC(=O)N3CCC(C)CC3)nn2c1=O,0,0,63,0,0
SMILES,TCR CD3 inh,HTRA1 inhibitor,ARNT TACC3 PPI,SIAE inh,mABHD4 FP
C[C@@H]1CCCCO[C@@H](CN(C)C(=O)Nc2ccc(F)cc2)[C@H](C)CN([C@H](C)CO)C(=O)c2cc(NC(=O)c3ccncc3)ccc2O1,-,-,0,-,-
Cc1cc([N+](=O)[O-])cc2c1NC(c1ccccn1)C1CC=CC21 (stereo unspecified),0,0,0,0,0
Cc1ccc([N+](=O)[O-])cc1NC(=O)C1CCCC1,0,0,0,0,0
C[C@@H]1CN([C@@H](C)CO)C(=O)Cc2cc(N(C)C)ccc2O[C@@H]1CN(C)Cc1ccncc1,-,-,0,-,-
Cc1[nH]c2ccc(C(=O)O)cc2c1C,0,0,0,0,0
CN(C)CC(=O)N[C@H]1CC[C@H](CC(=O)NCc2ccccc2F)O[C@@H]1CO,-,-,0,-,-
CC(=O)N(C)C[C@@H]1Oc2cc(-c3ccc(C#N)cc3)ccc2S(=O)(=O)N([C@H](C)CO)C[C@@H]1C,-,-,+,-,-
Clc1ccc2ccc3cccnc3c2n1,0,0,0,0,0
C[C@@H]1CN([C@H](C)CO)C(=O)Cc2cc(NC(=O)NC3CCCCC3)ccc2O[C@H]1CN(C)Cc1ccc(-c2ccccc2)cc1,-,-,0,-,-

# From PubChem
